The source made the active and inactive calls. The calls are words filed in the database; no cut-off is given here.
Tests used:
[1] = system: MOLT-4; experiment: Antitumor activity against human MOLT-4 cells xenografted in SCID-bg mouse assessed as tumor regression at 25 mg/kg, po administered twice a day for 14 days; type: functional, organism-based; conditions: time 14.0 day
Procedure, shortened: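 Mice bearing Molt-4 T-ALL xenografts, dosed alongside a vehicle control group. Each point on the growth curve is the mean volume of 10 tumours, with SD.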

[2] = system: A549; experiment: Antitumor activity against 3 times passaged human A549 cells xenografted in po dosed SCID mouse assessed as tumor growth delay relative to control; type: functional
[3] = Toxicity in Sprague-Dawley rat assessed as inhibition of granulopoiesis by measuring reduction in neutrophil count at 7 mg/kg, po administered daily for 5 days measured on day 6 in presence of docetaxel by microscopic analysis relative to control; type: organism-based; conditions: in vivo, 144 h, time 6 day
Procedure, shortened: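 Male Sprague-Dawley rats, n = 10 per group: docetaxel 5 mg/kg i.v. once, or oral inhibitor daily for 5 days (30, 50 or 7 mg/kg depending on agent), alone or combined with docetaxel, against vehicles. Total neutrophil and platelet counts in blood collected on day 6; Tukey-Kramer test versus vehicle.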

[4] = system: NCI-H747; experiment: Antitumor activity against human NCI-H747 cells xenografted in po dosed SCID-bg mouse assessed as maximum tumor growth inhibition relative to control; type: functional
[5] = target: Apoptosis regulator Bcl-2 (Homo sapiens, UniProt P10415); experiment: Binding affinity to Bcl-2 (unknown origin) assessed as dissociation constant incubated for 1 hrs by TR-FRET assay
Sequence of Apoptosis regulator Bcl-2 (P10415 whole entry): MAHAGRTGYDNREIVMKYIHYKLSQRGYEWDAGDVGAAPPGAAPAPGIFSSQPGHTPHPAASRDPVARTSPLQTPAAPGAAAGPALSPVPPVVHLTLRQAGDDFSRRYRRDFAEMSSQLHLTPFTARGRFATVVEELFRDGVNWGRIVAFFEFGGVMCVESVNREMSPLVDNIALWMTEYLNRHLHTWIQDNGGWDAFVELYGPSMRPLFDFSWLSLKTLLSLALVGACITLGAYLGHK

[6] = system: NCI-H747; experiment: Synergistic antitumor activity against human NCI-H747 cells xenografted in po dosed SCID-bg mouse assessed as tumor growth delay in presence of docetaxel relative to control; type: functional
Procedure, shortened: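 Xenografts dosed with oral inhibitor plus intravenous docetaxel. TGImax = 100(1 − Tv/Cv), from mean treated and control tumor volumes; TGD = 100(T/C − 1), from median times to reach 1 cm3. Group size 5 mice (NCI-H747, A549-FP3, EBC-1, OVCAR-5), 8 (NCI-H358), 10 (NCI-H1650).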

[7] = system: OVCAR-5; experiment: Antitumor activity against human OVCAR-5 xenografted in po dosed SCID mouse assessed as tumor growth delay relative to control; type: functional
Procedure, shortened: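 Tumor volume-based endpoints. TGD = 100(T/C − 1), where T and C are the median times for the treated and control groups to reach 1 cm3. Groups were five mice for NCI-H747 and OVCAR-5 and eight for NCI-H358. Docetaxel was given intravenously and the test agent orally.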

[8] = system: NCI-H358; experiment: Antitumor activity against human NCI-H358 cells xenografted in po dosed SCID mouse assessed as maximum tumor growth inhibition relative to control; type: functional
[9] = system: T47D; experiment: Induction of apoptosis in human T47D cells assessed as accumulation of cells with sub-G0-G1 DNA content at 1 uM incubated for 48 hrs in presence of docetaxel by flow cytometric analysis; type: functional, cell-based
[10] = system: MDA-MB-453; experiment: Induction of apoptosis in human MDA-MB-453 cells assessed as accumulation of cells with sub-G0-G1 DNA content at 1 uM incubated for 48 hrs in presence of docetaxel by flow cytometric analysis; type: functional, cell-based
[11] = system: ZR-75-1; experiment: Induction of apoptosis in human ZR-75-1 cells assessed as accumulation of cells with sub-G0-G1 DNA content at 1 uM incubated for 48 hrs in presence of docetaxel by flow cytometric analysis; type: functional, cell-based
[12] = system: BT-474; experiment: Induction of apoptosis in human BT-474 cells assessed as accumulation of cells with sub-G0-G1 DNA content at 1 uM incubated for 48 hrs in presence of docetaxel by flow cytometric analysis; type: functional, cell-based
[13] = system: MDA-MB-231; experiment: Induction of apoptosis in human MDA-MB-231 cells assessed as accumulation of cells with sub-G0-G1 DNA content at 1 uM incubated for 48 hrs in presence of docetaxel by flow cytometric analysis; type: functional, cell-based
[14] = Inhibition of granulocyte colony formation in human bone marrow cells at 0.1 to 20 uM incubated for 14 to 16 days in presence of docetaxel by light microscopic analysis; type: toxicity, cell-based; conditions: bone marrow cell, dose lower 0.1 µM, time lower 14 day, dose upper 20 µM, time upper 16 day
Procedure, shortened: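 Human bone marrow granulocyte colony-forming assay in semisolid medium, increasing inhibitor concentrations ± 5 nM docetaxel; colonies counted by light microscopy after 14 days; triplicate means with SD; combinations compared with docetaxel alone by Student's t test.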

[15] = system: HCC2218; experiment: Antagonistic antiproliferative activity against human HCC2218 cells assessed as reduction in cell viability by measuring bliss sum score incubated for 72 hrs in presence of docetaxel by CellTiter-Glo cell vaibility assay; type: functional
[16] = system: EBC-1; experiment: Antagonistic antiproliferative activity against human EBC-1 cells assessed as reduction in cell viability by measuring bliss sum score incubated for 72 hrs in presence of docetaxel by CellTiter-Glo cell vaibility assay; type: functional
[17] = Antagonistic antiproliferative activity against […] (unknown origin) cells assessed as reduction in cell viability by measuring bliss sum score incubated for 72 hrs in presence of docetaxel by CellTiter-Glo cell vaibility assay; type: functional
[18] = system: SK-MES-1; experiment: Synergistic antiproliferative activity against human SK-MES-1 cells assessed as reduction in cell viability by measuring bliss sum score incubated for 72 hrs in presence of docetaxel by CellTiter-Glo cell vaibility assay; type: functional
[19] = system: MCF7; experiment: Synergistic antiproliferative activity against human MCF7 cells expressing luciferase assessed as reduction in cell viability by measuring bliss sum score incubated for 72 hrs in presence of docetaxel by CellTiter-Glo cell vaibility assay; type: functional
[20] = system: MDA-MB-231; experiment: Synergistic antiproliferative activity against LC3 positive human MDA-MB-231 cells assessed as reduction in cell viability by measuring bliss sum score incubated for 72 hrs in presence of docetaxel by CellTiter-Glo cell vaibility assay; type: functional
[21] = system: MDA-MB-361; experiment: Synergistic antiproliferative activity against human MDA-MB-361 cells assessed as reduction in cell viability by measuring bliss sum score incubated for 72 hrs in presence of docetaxel by CellTiter-Glo cell vaibility assay; type: functional
[22] = system: NCI-H1703; experiment: Synergistic antiproliferative activity against human NCI-H1703 cells assessed as reduction in cell viability by measuring bliss sum score incubated for 72 hrs in presence of docetaxel by CellTiter-Glo cell vaibility assay; type: functional
[23] = system: HCC1806; experiment: Synergistic antiproliferative activity against human HCC1806 cells assessed as reduction in cell viability by measuring bliss sum score incubated for 72 hrs in presence of docetaxel by CellTiter-Glo cell vaibility assay; type: functional
[24] = system: HCC38; experiment: Synergistic antiproliferative activity against human HCC38 cells assessed as reduction in cell viability by measuring bliss sum score incubated for 72 hrs in presence of docetaxel by CellTiter-Glo cell vaibility assay; type: functional
[25] = system: ZR-75-30; experiment: Antagonistic antiproliferative activity against human ZR-75-30 cells assessed as reduction in cell viability by measuring bliss sum score incubated for 72 hrs in presence of docetaxel by CellTiter-Glo cell vaibility assay; type: functional
[26] = system: SK-BR-3; experiment: Synergistic antiproliferative activity against human SK-BR-3 cells assessed as reduction in cell viability by measuring bliss sum score incubated for 72 hrs in presence of docetaxel by CellTiter-Glo cell vaibility assay; type: functional

## Cc1c(-c2ccc(N3CCc4cccc(C(=O)Nc5nc6ccccc6s5)c4C3)nc2C(=O)O)cnn1CC12CC3CC(CC(C3)C1)C2
[1]
  Activity: Active
[2]
  Activity: 108%
[3]
  Activity: Toxic
[4]
  TGI: 50%
[5]
  Ki: 6 nM
[6]
  Activity: 167%
[7]
  Activity: 54%
[8]
  TGI: 62%

## CC1(C)CCC(c2ccc(Cl)cc2)=C(CN2CCN(c3ccc(C(=O)NS(=O)(=O)c4ccc(N[C@H](CCN5CCOCC5)CSc5ccccc5)c(S(=O)(=O)C(F)(F)F)c4)cc3)CC2)C1 [NAVITOCLAX]
[9]
  Activity: Active
[10]
  Activity: Active
[11]
  Activity: Active
[12]
  Activity: Active
[13]
  Activity: Active
[14]
  Activity: Toxic

## CN(C)CC#Cc1ccc(OCCCc2sc(N3CCc4cccc(C(=O)Nc5nc6ccccc6s5)c4C3)nc2C(=O)O)c(F)c1 [A-1155463]
[15]
  Activity_index: -250
[16]
  Activity_index: -103
[17]
  Activity_index: -269
[18]
  Activity_index: 152
[19]
  Activity_index: 63
[20]
  Activity_index: 305
[21]
  Activity_index: 110
[22]
  Activity_index: 29
[23]
  Activity_index: 224
[24]
  Activity_index: 42
[25]
  Activity_index: -265
[26]
  Activity_index: 101

— ChEMBL document CHEMBL5705901, “Exploiting selective BCL-2 family inhibitors to dissect cell survival dependencies and define improved strategies for cancer therapy” (Sci Transl Med, 2015)
